A selection: hits, their analogues and other compounds. The true share with any hit is near 4.1%.
KCC2 mod = KCC2 cotransporter modulators, thallium flux, primary screen, cell-based, HEK293 KCC2, FluoZin-2 fluorescence, MLSMR; KCC2 cells, thallium flux FluoZin-2 fluorescence; B-score of Tl+ flux slope (higher = more flux/activation; lower = inhibition) at 10 µM; 190,000 tested, 2.2% active; Solute carrier family 12 member 5 (Homo sapiens), Q9H2X9; AID 1456, 2008;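 active = thallium flux slope and its plate-corrected score both differing from the plate sample mean at a set confidence after two filtering rounds, in either direction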;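 note: slope of fluorescence scaled to starting intensity during 10 to 20 s after thallium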
Target sequence (Q9H2X9 whole entry, looked up): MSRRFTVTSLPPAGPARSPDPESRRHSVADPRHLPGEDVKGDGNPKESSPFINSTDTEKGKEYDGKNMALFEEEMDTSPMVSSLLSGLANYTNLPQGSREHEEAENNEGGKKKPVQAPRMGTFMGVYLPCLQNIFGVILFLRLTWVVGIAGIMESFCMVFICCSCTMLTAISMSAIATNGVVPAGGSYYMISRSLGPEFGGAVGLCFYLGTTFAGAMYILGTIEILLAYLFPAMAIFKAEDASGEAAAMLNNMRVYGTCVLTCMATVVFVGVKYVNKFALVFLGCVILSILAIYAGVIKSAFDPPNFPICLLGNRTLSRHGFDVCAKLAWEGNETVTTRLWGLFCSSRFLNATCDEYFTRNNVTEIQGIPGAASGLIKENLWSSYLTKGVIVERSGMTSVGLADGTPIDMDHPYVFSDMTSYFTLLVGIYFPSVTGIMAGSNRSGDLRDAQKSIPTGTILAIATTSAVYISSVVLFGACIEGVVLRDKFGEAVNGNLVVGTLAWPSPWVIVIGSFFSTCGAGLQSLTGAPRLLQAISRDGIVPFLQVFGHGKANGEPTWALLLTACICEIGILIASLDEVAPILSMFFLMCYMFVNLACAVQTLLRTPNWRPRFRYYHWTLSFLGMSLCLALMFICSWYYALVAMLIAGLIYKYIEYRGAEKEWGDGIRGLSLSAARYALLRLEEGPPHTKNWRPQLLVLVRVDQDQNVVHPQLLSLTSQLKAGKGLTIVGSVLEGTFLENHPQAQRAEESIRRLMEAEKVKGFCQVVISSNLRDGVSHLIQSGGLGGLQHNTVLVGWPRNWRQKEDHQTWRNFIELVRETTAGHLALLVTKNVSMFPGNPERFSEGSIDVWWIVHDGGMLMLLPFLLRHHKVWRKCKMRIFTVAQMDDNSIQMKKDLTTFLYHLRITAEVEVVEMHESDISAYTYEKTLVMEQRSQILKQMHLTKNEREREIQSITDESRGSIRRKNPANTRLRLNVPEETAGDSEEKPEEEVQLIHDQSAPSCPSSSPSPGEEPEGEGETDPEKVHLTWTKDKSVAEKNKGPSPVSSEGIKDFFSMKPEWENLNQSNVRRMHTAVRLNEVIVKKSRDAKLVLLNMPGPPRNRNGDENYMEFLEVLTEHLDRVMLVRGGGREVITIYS
Redox H2O2 prof = compounds producing H2O2 with reducing agent – biochemical, NIH compound library profiling, artefact control for MLSCN library redox annotation, primary screen; DTT-dependent redox cycling H2O2, phenol red/HRP absorbance; 100% = 100 µM peroxide control, 0% = buffer; activation, % at 10 µM; 200,000 tested, 0.03% active; AID 878, 2007;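 active = activation of at least 50% relative to the plate's high and low controls in the primary single-dose screen; inactive = activation below 50%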;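 note: compound incubated with DTT at 0.8 mM final as the reducing agent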
Dynein transport = inhibitors of GR-EGFP nuclear translocation, primary screen, dynein cargo transport inhibitor project, imaging, high-content, 3617.4 mouse cells | test concentration mostly 20 µM; stimulated with dexamethasone, 1 µM; stronger effect = lower value | z-score, hits read low | 220,000 tested, 0.47% active | AID 1381, 2008;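 active = plate z-score of nuclear minus cytoplasmic receptor signal below a set negative limit, without overly bright fluorescence or cell loss, cut at about -3.5 in these data, passing the limit was not always enough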;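 note: z-score of nuclear minus cytoplasmic ring GR-EGFP intensity difference per well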
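Buffer or medium: Induction medium lacking tetracycline, stripped serum | Also added: Dexamethasone agonist, 1.0 µM final, for 30 min | Timing: 48 h induction, 1 h compound, 30 min dex at 37 °C | Detection: Formaldehyde fixation, Hoechst nuclear stain, 10x automated fluorescence imaging | Measure: Nuclear versus cytoplasmic GR-EGFP signal, averaged per well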
Autophagy mod = autophagy modulators in MEF cells, primary screen, imaging, high-content, MEF GFP-LC3; calls only at 10 µM (by protocol); AID 463193, 2010; MEF GFP-LC3 puncta imaging; test concentration mostly 10 µM; 190,000 tested, 0.98% active;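 active = percentage of spot-positive cells more than 3 SD above its plate mean, without a fluorescence outlier flag or 80% toxicity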
ROMK mod = ROMK potassium channel modulators, primary screen, cell-based, thallium flux, MLSMR library | ATP-sensitive inward rectifier potassium channel 1 (Homo sapiens), P48048 | Tet-inducible ROMK, thallium flux fluorescence; actives lie on both sides | B-score at 10 µM | 130,000 tested, 2% active;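 active = signal ratio slope over the read window, or its plate-corrected B-score, at least 3 SD from the plate mean, either direction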;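 note: B-score of the F/F0 ratio slope over 7 to 12 s after thallium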
Of the large screens only hits and unclear results are named; the others gave an inactive call.

Cc1ccc(CNc2oc(-c3cccs3)nc2C#N)cc1	none (no result: KCC2 mod)
O=C(COc1ccc(Cl)cc1Cl)N1CCN(c2ccccn2)CC1	none
O=C(NNC(=O)c1cccc(Br)c1)Nc1ccc(Cl)cc1	none
COc1ccc(/C=N/Nc2nc(N3CCCCC3)nc(N3CCCCC3)n2)cc1[N+](=O)[O-]	none
O=C(Cn1cnc2c(nnn2Cc2ccc(Cl)cc2)c1=O)N1CCN(c2ccccc2)CC1	KCC2 mod -3.9 (no result: ROMK mod)
Cc1c(C(=O)O)c(=S)sn1CCOc1ccccc1	KCC2 mod -2.5
Nc1nc[nH]c(=O)c1N=Cc1ccccc1	none (no result: Redox H2O2 prof, Autophagy mod, ROMK mod)
CCN(CC)c1ccc(NC(=O)c2cc(Cl)ccc2OC)cc1	none (no result: KCC2 mod)
FC(F)(F)c1cnc(NNC(=S)Nc2ccccc2Cl)c(Cl)c1	KCC2 mod 29 (no result: ROMK mod)
CCc1ccc(NC(=S)Nc2cccc(OC)c2)cc1	none
S=C(N/N=C/c1ccccc1Cl)Nc1ccccc1	KCC2 mod 16 (no result: ROMK mod)
CN(C(=O)CCn1c(=S)oc2ccccc21)c1ccc(F)cc1	none
c1cc2c3c(cccc3c1)C(N1CCCCCC1)=N2	none
COc1ccc(/C=N/NC(=O)c2cccnc2)cc1Cn1nc([N+](=O)[O-])c(Br)c1C	Autophagy mod active (no result: KCC2 mod)
Cc1cc(CNC(=O)Cn2nc(C)c([N+](=O)[O-])c2C)c2ccccc2n1	none
COc1cc(/C=N/Nc2nc(Nc3ccccc3)nc(-n3nc(C)cc3C)n2)cc(OC)c1OC	Autophagy mod active
O=C(NNC(=S)Nc1cccc(C(F)(F)F)c1)c1cccc(Cl)c1	KCC2 mod 5.8 (no result: ROMK mod)
Cc1ccc(S(=O)(=O)Nc2ccc(Oc3cccnc3)nc2)cc1	none (no result: KCC2 mod, Redox H2O2 prof, Autophagy mod, ROMK mod)
Cc1cccc(C(=O)NC(=S)NNC(=O)c2ccc(Cl)cc2)c1	KCC2 mod 41.9, ROMK mod 5.28
COc1cc(/C=N/NC(=O)Cc2nnc(N)s2)cc(OC)c1OC	none (no result: Redox H2O2 prof, Autophagy mod)
OCCNCCCOc1ccc(Cl)cc1Br	none (no result: ROMK mod)
CN1/C(=C/C(=O)c2ccc(Cl)cc2)Sc2cc3c(cc21)OCO3	Autophagy mod active (no result: ROMK mod)
Cc1cc(=O)oc2cc(NC(=O)c3cc4ccccc4o3)ccc12	Autophagy mod active
O=C(CCCOc1ccc(Cl)cc1Cl)n1nnc2ccccc21	none (no result: ROMK mod)
Cc1cccc(-c2c3c(=O)n(C)c(=O)n(C)c3c3nnc4ccccc4n23)c1	Autophagy mod active (no result: KCC2 mod, ROMK mod)
Cc1nc(SCc2c(F)cccc2Cl)n[nH]1	none (no result: KCC2 mod, ROMK mod)
Nc1cccc(CN2CCCC2)c1	none
CC1=CC(C)(C)n2c(O)c(N=NC(N)=S)c3c(C)c(C)cc1c32	none (no result: Redox H2O2 prof, Autophagy mod, ROMK mod)
COC(=O)c1c(SCC(=O)Nc2ccc(C)c(C)c2)nc(=O)[nH]c1C	none (no result: Redox H2O2 prof, Autophagy mod, ROMK mod)
Cc1cccc(C(=O)N2CCN(C(=O)c3cccc(C)c3)C(C)C2)c1 (stereo unspecified)	Autophagy mod active (no result: ROMK mod)
C=C(C)CNC(=S)N/N=C1\CCCCc2ccccc21	KCC2 mod 11 (no result: ROMK mod)
CC(C)(C)c1ccc(C(=O)NC(=S)NNC(=O)c2cccs2)cc1	KCC2 mod 56.6, ROMK mod 9.07
Cc1cc(C(=O)CSc2nnnn2-c2ccccc2)c(C)n1-c1ccc2c(c1)OCO2	none
CC(=O)c1ccc(OCCCC(=O)n2nnc3ccccc32)cc1	Autophagy mod active (no result: ROMK mod)
COc1cc(-c2nn3c(-c4ccccc4)nnc3s2)cc(OC)c1OC	Autophagy mod active (no result: KCC2 mod)
O=S(=O)(/N=C(\Nc1ccc(F)cc1)C(F)(F)F)c1ccccc1	none (no result: KCC2 mod)
CCOc1cc(N2CCOCC2)c(OCC)cc1NCC(=O)N1CCN(Cc2ccccc2)CC1	none (no result: Redox H2O2 prof, Autophagy mod, ROMK mod)
COC(=O)c1cc(OC)c(OC)cc1NC(=S)N1CCN(C)CC1	none (no result: KCC2 mod, ROMK mod)
COc1cc2c(cc1OC)C(C1C(=O)CC(C)CC1=O)N(C(=O)CCl)CC2 (stereo unspecified)	none (no result: ROMK mod)
COc1ccccc1-n1c(SCC(=O)NCc2ccc3c(c2)OCO3)nc2cc([N+](=O)[O-])ccc21	none
c1ccc2c(CNCCN3CCOCC3)cccc2c1	Autophagy mod active (no result: ROMK mod)
Clc1ccc(OCc2nnc3n2CCCCC3)c(Cl)c1	none (no result: Redox H2O2 prof, Autophagy mod, ROMK mod)
O=C(NCc1ccco1)C1CC(c2ccccc2C(F)(F)F)=NO1 (stereo unspecified)	none (no result: Redox H2O2 prof, Autophagy mod, ROMK mod)
O=C(c1ccccc1)N1CCN2C(=O)c3ccccc3C12c1ccc(Cl)cc1 (stereo unspecified)	Autophagy mod active
COc1cccc(C(=O)/C=C/Nc2cc(C)ccc2O)c1	Autophagy mod active (no result: KCC2 mod, ROMK mod)
Cc1cc(NC(=O)/C(C#N)=C/c2ccc(-c3cccc(C(F)(F)F)c3)o2)n(-c2ccccc2)n1	none (no result: ROMK mod)
O=C(N/N=C/c1cccc([N+](=O)[O-])c1)c1ccccc1-n1cccc1	none
COC(=O)Nc1ccc(S(=O)(=O)N2CCCc3ccccc32)cc1	Autophagy mod active (no result: KCC2 mod, ROMK mod)
Cn1c(C(=O)OC(C(=O)NC2CCCCC2)c2cccnc2)cc2sccc21 (stereo unspecified)	none
COC(=O)c1cc(OC)c(OC)cc1NC(=O)c1ccccc1	none (no result: ROMK mod)
COc1ccc2cc(CN(CCc3ccccc3)Cc3nnnn3Cc3ccco3)c(=O)[nH]c2c1	KCC2 mod -3.08
C=CCNCC(=O)N1N=C(c2ccc3ccccc3c2)CC1c1ccc(OC)cc1 (stereo unspecified)	Autophagy mod active
COC(=O)c1ccc(NC(=O)CCN2C(=O)CSC2=O)cc1	none
CCc1sc(/C=C(/C#N)C(N)=S)cc1[N+](=O)[O-]	ROMK mod -4.4
CCc1ccc2[nH]c(=O)c(CN(Cc3ccc(OC)cc3)Cc3nnnn3CCOC)cc2c1	Autophagy mod active
COc1ccc(CNC(=O)C(C#N)c2nc3ccccc3nc2N2CCCC2)cc1 (stereo unspecified)	Autophagy mod active (no result: ROMK mod)
CCOC(=O)C1(Cc2cccc(F)c2)CCN(C(=O)COC)CC1	none (no result: Redox H2O2 prof, Autophagy mod, ROMK mod)
COc1ccc(C2NC(=S)NC(C)=C2C(=O)Nc2ccccn2)cc1OC (stereo unspecified)	Autophagy mod active
Clc1cccc(N/N=C(\Cc2nc3ccccc3[nH]2)c2ccccc2)c1	none (no result: ROMK mod)
Cc1ccc(NC(=O)CN(C)C(=O)COc2c(Cl)cc(Cl)c3ccc(C)nc23)cc1	none (no result: ROMK mod)
COc1ccc(/C=N/Nc2nc(Nc3ccccc3)nc(N3CCCC3)n2)cc1[N+](=O)[O-]	Autophagy mod active
Cc1c(N2C(=O)/C(=C3\C(=O)N(CC(=O)O)c4ccccc43)SC2=S)c(=O)n(-c2ccccc2)n1C	none (no result: Redox H2O2 prof, Autophagy mod, ROMK mod)
C/C(=N\N1CCN(C2c3ccccc3-c3ccccc32)CC1)c1cccnc1	none (no result: ROMK mod)
O=C(CSc1ccc(-c2ccc(F)cc2)nn1)N1CCN(c2ccccc2)CC1	none (no result: ROMK mod)
O=C(Cc1ccccc1)NC(=S)Nc1cccc(C(F)(F)F)c1	KCC2 mod 6 (no result: ROMK mod)
CCSc1ncnc2sc(C)c(C)c12	Autophagy mod active
C=CCc1cccc(C2Nc3ccccc3C(=O)N2O)c1O (stereo unspecified)	KCC2 mod 13 (no result: ROMK mod)
C=CCn1c(C)cc(C(=O)CN2NS(=O)(=O)c3ccccc3C2=O)c1C	none
